Measured values pooled from the literature.
Compare with care: the assays were run in different laboratories.
Observed: enzyme activity
Action: inhibitor
ABL1 T315I: Tyrosine-protein kinase ABL1 (ABL1, Homo sapiens, UniProt P00519, T315I)
ABL1: Tyrosine-protein kinase ABL1 (ABL1, Homo sapiens, UniProt P00519)
ABL1 E255K: Tyrosine-protein kinase ABL1 (ABL1, Homo sapiens, UniProt P00519, E255K)

CS(=O)(=O)Nc1cccc(-c2csc(NC(=O)CSc3nc4nccnc4c(=O)n3CCc3ccccc3)n2)c1 — inhibition (ABL1 T315I; 10 µM): -2%
COc1cc2ncnc(Nc3ccc(Oc4ccccc4)c(C)c3C)c2cc1OC — inhibition (ABL1; 1 µM): -4%
COc1cc(-c2cc(-c3ccc(N4CCNCC4)cc3)cnc2N)cc(OC)c1OC — inhibition (Tyrosine-protein kinase ABL1 (ABL1, Homo sapiens, UniProt P00519, H396P); 0.1 µM): 87%
CN(C)C1CCN(CC#Cc2nn(C3CCCC3)c3nc(NCc4ccccc4)ncc23)C1 (stereo not shown) — inhibition (ABL1; FRET; 0.1 µM): 1%
C=CC(=O)Nc1cc(Nc2nccc(Nc3cc(Cl)c(F)cc3C(C)(C)O)n2)c(OC)cc1N1CC[C@@H](N(C)C)C1 — inhibition (ABL1; 1 µM): 6%
CNCc1ccc(-c2cc(-c3nc(-c4ccc(S(=O)(=O)C(C)C)cc4)cnc3N)on2)cc1 — inhibition (ABL1; 0.4 µM): 11%
CSc1nc(C)c(-c2ccnc(Nc3ccc(N4CCOCC4)cc3)c2)[nH]1 — inhibition (ABL1; 10 µM): 19.3%
O=C(CSc1nc2nccnc2c(=O)n1CCc1ccccc1)Nc1nccs1 — inhibition (ABL1 E255K; 10 µM): -1%
CCCS(=O)(=O)Nc1ccc(F)c(C(=O)c2c[nH]c3ncc(-c4ccc(Cl)cc4)cc23)c1F — inhibition (ABL1; 1 µM): < 20%
COc1cc2ncnc(Nc3ccc(Oc4ccccc4)cc3C)c2cc1OC — inhibition (Tyrosine-protein kinase ABL1 (ABL1, Homo sapiens, UniProt P00519, Y253F); 1 µM): 12%
CNC(=O)c1cc2c(Oc3ccc(NC(=O)C4(C(=O)Nc5ccc(F)cc5)CC4)cc3)ccnc2cc1OC — inhibition (ABL1 T315I; radiometric; 1 µM): 75%
CNc1cccc2cc(C(=O)Nc3ccc(C(=O)O)cc3)c(=O)[nH]c12 — inhibition (Tyrosine-protein kinase ABL1 (ABL1, Homo sapiens, UniProt P00519, Q252H); 10 µM): 0.4%
CC/C(=N\NC(=O)NCc1cccc(O)c1)c1ccc(O)c(C)c1O — inhibition (ABL1 E255K; 0.1 µM): -3.4%
